Experimental data taken from ChEMBL document CHEMBL1136789, “Synthesis and biological evaluation of new 2-(4,5-dihydro-1H-imidazol-2-yl)-3,4-dihydro-2H-1,4-benzoxazine derivatives” (J Med Chem, 2003).

Experiments:
[1] = In vitro alpha-1 adrenergic receptor binding affinity was determined on calf frontal cortex membrane preparation; assay type: tissue-based, Bos taurus
In short: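 Calf frontal cortex membranes (0.5 mg protein/mL) incubated 40 min at 25 °C with 0.5 nM [3H]prazosin in 50 mM phosphate buffer with 10 mM MgCl2. Competitors at 10^-9 to 10^-4 M. Nonspecific binding set with 10 µM phentolamine. Stopped by rapid vacuum filtration through glass fibre filters, then washed three times with ice-cold buffer. Ki reported.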

[2] = In vitro alpha-2 adrenergic receptor binding affinity was determined on calf frontal cortex membrane preparation; assay type: tissue-based, Bos taurus
Rattus norvegicus [3] = assay: Effect at (25 mg/kg, ip) on heart rate in anesthetized spontaneously hypertensive rats; assay type: functional
In short: (§1)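 Adult male SHR anaesthetised with sodium pentobarbital 50 mg/kg ip, left carotid catheter filled with heparinised saline. BP and HR (HR from pulse pressure) stabilised ≥40 min before a single ip dose, n=6/group. Vehicle 0.5% carboxymethylcellulose in water, 2.5 mL/kg. Recorded over 90 min. Output is the maximal change in MAP (mmHg) and HR (bpm) from pre-dose baseline, also as %. Repeated-measures ANOVA with Dunnett's tests.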

Rattus norvegicus [4] = assay: Effect (25 mg/kg ip) on heart rate in anesthetized spontaneously hypertensive rats; assay type: functional; in short: as §1
Rattus norvegicus [5] = assay: Effect (25 mg/kg ip) on mean arterial blood pressure in anesthetized spontaneously hypertensive rats; assay type: functional; in short: as §1
Rattus norvegicus [6] = assay: Effect after 30 mg/kg, po, on heart rate in conscious spontaneously hypertensive rats; assay type: functional
In short: (§2)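 Studied conscious 24 h after surgery. Dosed by oral gavage after ≥40 min stabilisation, n=6/group. Vehicle 0.5% carboxymethylcellulose, 5 mL/kg. MAP and HR recorded over 24 h. Output is the maximal change from baseline (mmHg, bpm, %). Repeated-measures ANOVA with Dunnett's tests.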

Rattus norvegicus [7] = assay: Effect after 30 mg/kg, po, on mean arterial blood pressure in conscious spontaneously hypertensive rats; assay type: functional; in short: as §2
Rattus norvegicus [8] = assay: Effect after 10 mg/kg, po, on heart rate in conscious spontaneously hypertensive rats; assay type: functional; in short: as §2
Rattus norvegicus [9] = assay: Effect after 100 mg/kg, po, on heart rate in conscious spontaneously hypertensive rats; assay type: functional; in short: as §2
Rattus norvegicus [10] = assay: Effect after 10 mg/kg, po, on mean arterial blood pressure in conscious spontaneously hypertensive rats; assay type: functional; in short: as §2
Rattus norvegicus [11] = assay: Effect after 100 mg/kg, po, on mean arterial blood pressure in conscious spontaneously hypertensive rats; assay type: functional; in short: as §2

SMILES	Ki [1]	Ki [2]	Max delta HR (Rattus norvegicus [3])	Variation (Rattus norvegicus [4])	Max delta MAP (Rattus norvegicus [5])	Variation (Rattus norvegicus [5])	Max delta HR (Rattus norvegicus [6])	Variation (Rattus norvegicus [6])	Max delta MAP (Rattus norvegicus [7])	Variation (Rattus norvegicus [7])	Max delta HR (Rattus norvegicus [8])	Variation (Rattus norvegicus [8])	Max delta HR (Rattus norvegicus [9])	Variation (Rattus norvegicus [9])	Max delta MAP (Rattus norvegicus [10])	Variation (Rattus norvegicus [10])	Max delta MAP (Rattus norvegicus [11])	Variation (Rattus norvegicus [11])
c1cc2c3c(c1)OC(C1=NCCN1)CN3CCCC2 (configuration not stated)	4600 nM	2150 nM	-65 beats min-1	-22%	21 mmHg	11%	–	–	–	–	–	–	–	–	–	–	–	–
c1cc2c3c(c1)ccn3CC(C1=NCCN1)O2 (configuration not stated)	> 1000 nM	360 nM	-45 beats min-1	-14%	-24 mmHg	-14%	–	–	–	–	–	–	–	–	–	–	–	–
CN1CC(C2=NCCN2)Oc2ccc(Cl)cc21 (configuration not stated)	1460 nM	52.5 nM	-96 beats min-1	-32%	-53 mmHg	-28%	-40 beats min-1	11%	-47 mmHg	-24%	–	–	–	–	–	–	–	–
Cc1cccc2c1N(C)CC(C1=NCCN1)O2 (configuration not stated)	4740 nM	145 nM	-52 beats min-1	-16%	47 mmHg	23%	–	–	–	–	–	–	–	–	–	–	–	–
Cc1cc2c(cc1C)N(C)CC(C1=NCCN1)O2 (configuration not stated)	5660 nM	26 nM	-100 beats min-1	-33%	-8 mmHg	-5%	–	–	–	–	–	–	–	–	–	–	–	–
CN1CC(C2=NCCN2)Oc2ccc(C(F)(F)F)cc21 (configuration not stated)	> 10000 nM	263 nM	-134 beats min-1	-43%	-32 mmHg	-18%	–	–	–	–	–	–	–	–	–	–	–	–
CN1CC(C2=NCCN2)Oc2cc3c(cc21)CCCC3 (configuration not stated)	> 10000 nM	98 nM	-53 beats min-1	-17%	-15 mmHg	-9%	–	–	–	–	–	–	–	–	–	–	–	–
COC(=O)c1ccc2c(c1)N(C)CC(C1=NCCN1)O2 (configuration not stated)	> 10000 nM	7500 nM	–	–	–	–	–	–	–	–	–	–	–	–	–	–	–	–
CCOCc1ccc2c(c1)N(C)CC(C1=NCCN1)O2 (configuration not stated)	> 10000 nM	> 1000 nM	–	–	–	–	–	–	–	–	–	–	–	–	–	–	–	–
CCCC1(C2=NCCN2)CN(C)c2ccccc2O1 (configuration not stated)	> 1000 nM	> 1000 nM	-56 beats min-1	-17%	22 mmHg	11%	–	–	–	–	–	–	–	–	–	–	–	–
CN1CC(C2=NCCN2)Oc2ccc(F)cc21 (single isomer, unassigned; (-))	> 1000 nM	32.9 nM	-143 beats min-1	-45%	-55 mmHg	-31%	–	–	–	–	–	–	–	–	–	–	–	–
c1cc2c3c(c1)OC(C1=NCCN1)CN3CCC2 (configuration not stated)	710 nM	340 nM	-77 beats min-1	-24%	-34 mmHg	-20%	–	–	–	–	–	–	–	–	–	–	–	–
CN1CC(C2=NCCN2)Oc2ccc(F)cc21 (stereo in doubt; (+)4h)	2540 nM	68.2 nM	-85 beats min-1	-25%	-50 mmHg	-28%	–	–	–	–	–	–	–	–	–	–	–	–
CN1CC(C2=NCCN2)Oc2cc3ccccc3cc21 (configuration not stated)	> 10000 nM	402 nM	-37 beats min-1	-11%	-17 mmHg	-9%	–	–	–	–	–	–	–	–	–	–	–	–
CN1CC(C2=NCCN2)Oc2ccc(F)cc21 (stereo in doubt; 4h)	5910 nM	104 nM	-139 beats min-1	-44%	-6 mmHg	-36%	-43 beats min-1	-12%	-56 mmHg	-29%	25 beats min-1	7%	-61 beats min-1	-18%	-34 mmHg	-18%	-81 mmHg	-44%
c1ccc2c(c1)NCC(C1=NCCN1)O2 (configuration not stated)	> 10000 nM	> 10000 nM	-8 beats min-1	-3%	-17 mmHg	-9%	–	–	–	–	–	–	–	–	–	–	–	–
Cc1ccc2c3c1CCCN3CC(C1=NCCN1)O2 (configuration not stated)	> 10000 nM	230 nM	-79 beats min-1	-25%	-17 mmHg	-9%	–	–	–	–	–	–	–	–	–	–	–	–
COc1cc(=O)n2c3c(ccc(C)c13)OC(C1=NCCN1)C2 (configuration not stated)	9400 nM	6800 nM	-17 beats min-1	-6%	-1 mmHg	0%	–	–	–	–	–	–	–	–	–	–	–	–
COc1ccc2c(c1)N(C)CC(C1=NCCN1)O2 (configuration not stated)	> 10000 nM	287 nM	-54 beats min-1	-18%	-14 mmHg	-8%	–	–	–	–	–	–	–	–	–	–	–	–
COc1cc(=O)n2c3c(cccc13)OC(C1=NCCN1)C2 (configuration not stated)	> 10000 nM	13000 nM	13 beats min-1	4%	-9 mmHg	-5%	–	–	–	–	–	–	–	–	–	–	–	–
Cc1cccc2c1OC(C1=NCCN1)CN2C (configuration not stated)	> 1000 nM	7.3 nM	-79 beats min-1	-25%	-24 mmHg	-13%	–	–	–	–	–	–	–	–	–	–	–	–
Cc1ccc2c(c1)OC(C1=NCCN1)CN2C (configuration not stated)	1000 nM	30 nM	-60 beats min-1	-19%	-34 mmHg	-20%	–	–	–	–	–	–	–	–	–	–	–	–
CN1CC(C)(C2=NCCN2)Oc2ccccc21 (configuration not stated)	> 1000 nM	> 1000 nM	-37 beats min-1	-11%	-17 mmHg	-9%	–	–	–	–	–	–	–	–	–	–	–	–
c1cc2c3c(c1)OC(C1=NCCN1)CN3CC2 (configuration not stated)	> 10000 nM	28.6 nM	-103 beats min-1	-25%	-56 mmHg	-30%	-94 beats min-1	-27%	-48 mmHg	-25%	-50 beats min-1	-14%	–	–	-19 mmHg	-10%	–	–
CN1CC(C2=NCCN2)Oc2ccc(CO)cc21 (configuration not stated)	> 10000 nM	10.4 nM	–	–	–	–	–	–	–	–	–	–	–	–	–	–	–	–
CN1CC(C2=NCCN2)Oc2c1ccc1ccccc21 (configuration not stated)	> 10000 nM	–	-80 beats min-1	-24%	-14 mmHg	-8%	–	–	–	–	–	–	–	–	–	–	–	–
